Experiment [1] deals with KB. The experiment is described as follows: Compound concentration required to reduce the exponential growth of KB cells by 50%. Format: functional. To be noted: Homo sapiens.
In experiment [2] the test system is MT4. The experiment is described as follows: Compound concentration required to reduce the exponential growth of MT-4 cells by 50%. It is filed as functional. The following applies: Homo sapiens. In outline: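 Lymphoid MT-4 cells in suspension culture, grown at 37 °C under 5% CO2 in RPMI 1640 with 10% FCS, penicillin G and streptomycin, and checked for mycoplasma. Compounds were dissolved in DMSO as a 200 mM stock, then diluted. Cytotoxicity was read as viability of mock-infected cells by MTT. The CC50 is the concentration reducing exponential cell growth by 50%.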

Experiment [3] has as its target T1, Human immunodeficiency virus type 1 integrase (Human immunodeficiency virus 1, UniProt Q7ZJM1). The experiment is described as follows: (§1) Compound concentration required to reduce HIV-1 Integrase 3'-processing activity by 50%.
The species named for experiment [4] is Homo sapiens. As to the kind of experiment: Fold increase in protein-linked DNA breaks (PLDB) with respect to untreated controls. Format: functional. In outline:
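KB cells labeled with [14C]thymidine (0.75 μCi/mL) for 48 h, trypsinized, resuspended at 3×10^5/mL, preincubated 1 h at 37 °C. […] Protein-linked DNA breaks quantified by K-SDS coprecipitation after SDS lysis, needle shearing, 65 °C incubation and 100 mM KCl precipitation. Expressed relative to untreated controls.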

In experiment [5] the target is T1, Human immunodeficiency virus type 1 integrase. Described as §1. In a few lines: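 His-tagged HIV-1 IN expressed in E. coli BL21(DE3), Ni-purified with 5 mM CHAPS. Released GT dinucleotide recovered by DEAE filtration and counted. Mean of three independent determinations.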
This is another data set of the same source.

This is an account of results in ChEMBL document CHEMBL1131129, “Geometrically and conformationally restrained cinnamoyl compounds as inhibitors of HIV-1 integrase: synthesis, biological evaluation, and molecular modeling” (J Med Chem, 1998).

For orientation: CC50 means the concentration giving 50% cytotoxicity. A lower CC50 goes with harm at low concentration. As a reminder, the IC50 is the point on the concentration scale where inhibition reaches its midpoint.

T1 sequence (Q7ZJM1 whole entry): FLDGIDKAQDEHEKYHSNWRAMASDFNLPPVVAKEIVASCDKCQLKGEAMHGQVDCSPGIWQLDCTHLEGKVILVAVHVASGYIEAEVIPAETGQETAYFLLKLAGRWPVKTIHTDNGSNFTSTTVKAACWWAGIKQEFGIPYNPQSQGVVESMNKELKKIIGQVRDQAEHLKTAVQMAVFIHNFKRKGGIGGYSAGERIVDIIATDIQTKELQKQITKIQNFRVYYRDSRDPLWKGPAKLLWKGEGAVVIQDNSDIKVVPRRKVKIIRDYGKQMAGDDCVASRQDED

Consider `O=C(/C=C/c1ccc(O)c(O)c1)c1cccc(C(=O)/C=C/c2ccc(O)c(O)c2)c1`, for which the CC50 in experiment [1] was found to be 5.8 µM; in experiment [2], 5 µM. In experiment [3] (read-out: IC50), the IC50 was 0.8 µM. In experiment [4], the Fold increase was determined as 1.2.

For the compound `O=C1/C(=C/c2ccc(O)c(O)c2)CNC/C1=C\c1ccc(O)c(O)c1`, the CC50 is 32 µM in experiment [1] and 21 µM in experiment [2]. Further, in experiment [3] (read-out: IC50), the IC50 worked out at 0.2 µM. In experiment [4], this compound gave a Fold increase of 1.4.

`Nc1nc[nH]n1` [AMITROLE]: the CC50 in experiment [1] and in experiment [2] was 100 µM in each case. Also, the IC50 in experiment [3] worked out at 0.17 µg/mL. Besides, the Fold increase in experiment [4] amounted to 1.1.

On to `COc1cc([C@@H]2c3cc4c(cc3[C@@H](O[C@@H]3O[C@@H]5CO[C@@H](C)O[C@H]5[C@H](O)[C@H]3O)[C@H]3COC(=O)[C@H]23)OCO4)cc(OC)c1O` [ETOPOSIDE], for which the CC50 came out at 0.1 µM in experiment [1] and 0.08 µM in experiment [2].

In the case of `COc1ccc(/C=C/C(=O)/C=C/c2ccc(OC)c(OC)c2)cc1OC`, the figures for the CC50 in experiment [1] and in experiment [2] were 6.7 µM and 4.1 µM, respectively. The IC50 in experiment [3] (read-out: IC50) was greater than 100 µM. This compound also displayed a Fold increase in experiment [4] of 1.1.

For `O=C1/C(=C/c2ccc(O)c(O)c2)CC/C1=C\c1ccc(O)c(O)c1`, the CC50 in experiment [1] came to 17 µM; in experiment [2] it was 15 µM. For the same compound, in experiment [3] (read-out: IC50), the IC50 was 1 µM. This compound registered a Fold increase in experiment [4] of 4.

On to `COc1ccc(/C=C/C(=O)/C=C(O)/C=C/c2ccc(OC)c(OC)c2)cc1OC`, for which the values for the CC50 in experiment [1] and in experiment [2] were 2 µM and 4.1 µM, respectively. Further, in experiment [3] (read-out: IC50), the IC50 was greater than 100 µM. Moreover, the Fold increase in experiment [4] was 1.4.

Consider `O=C(/C=C(O)/C=C/c1ccc(O)c(O)c1)/C=C/c1ccc(O)c(O)c1`, for which the CC50 worked out at 4.1 µM in experiment [1] and 17 µM in experiment [2]. Moreover, the half-maximal inhibitory concentration (IC50) in experiment [3] (read-out: IC50) stood at 0.7 µM. This compound also returned a Fold increase in experiment [4] of 1.1.

Turning to `COc1cc(/C=C/C(=O)CC(=O)/C=C/c2ccc(O)c(OC)c2)ccc1O` [CURCUMIN], the CC50 in experiment [1] was 16 µM; in experiment [2], 7.4 µM. Moreover, the IC50 in experiment [3] (read-out: IC50) stood at 30 µM. The Fold increase in experiment [4] was 1.

As to `O=C1C(=Cc2ccc(O)c(O)c2)C(=O)c2ccccc21`, the results for the CC50 in experiment [1] and in experiment [2] were 50 µM and 32 µM, respectively. In addition, in experiment [3] (read-out: IC50), the IC50 came to 3 µM. For the same compound, the Fold increase in experiment [4] stood at 2.

Take `O=C(/C=C/c1ccc(O)c(O)c1)c1ccccc1`: the CC50 in experiment [1] was found to be 3.1 µM; in experiment [2] it was 1.7 µM. The IC50 in experiment [3] (read-out: IC50) stood at 2.3 µM. Besides, the Fold increase in experiment [4] amounted to 1.3.

As to `O=C(/C=C(O)/C=C/c1ccccc1)/C=C/c1ccccc1`, the CC50 in experiment [1] was determined as 29 µM; in experiment [2], 41 µM. In experiment [3] (read-out: IC50), the IC50 was greater than 100 µM. Moreover, the Fold increase in experiment [4] worked out at 0.8.

Turning to `COc1cc(/C=C/C(=O)/C=C/c2ccc(O)c(OC)c2)ccc1O`, the cytotoxic concentration (CC50) was 8.5 µM in experiment [1] and 1.4 µM in experiment [2]. The IC50 in experiment [3] (read-out: IC50) was 37 µM. The compound also had a Fold increase in experiment [4] of 1.2.

`O=C(/C=C/c1ccc(O)cc1)c1ccc(O)cc1O` [ISOLIQUIRITIGENIN]: the CC50 came to 12 µM in experiment [1] and 7.4 µM in experiment [2]. In experiment [3] (read-out: IC50), the IC50 was greater than 100 µM. Also, the Fold increase in experiment [4] was determined as 1.7.

With `O=C(/C=C/c1ccc(O)c(O)c1)/C=C/c1ccc(O)c(O)c1`, the CC50 was determined as 21 µM in experiment [1] and 38 µM in experiment [2]. Besides, the concentration for half-maximal inhibition (IC50) in experiment [3] (read-out: IC50) is 0.6 µM. Further, in experiment [4], the Fold increase is 1.1.

Consider `O=C(/C=C/c1ccc(O)cc1)c1cccc(C(=O)/C=C/c2ccc(O)cc2)c1`, for which the half-maximal cytotoxic concentration (CC50) in experiment [1] is 22 µM; in experiment [2] it was 35 µM. For the same compound, the IC50 in experiment [3] (read-out: IC50) was found to be 30 µM. The Fold increase in experiment [4] amounted to 1.2.

With `O=C1/C(=C/c2ccc(O)c(O)c2)CSC/C1=C\c1ccc(O)c(O)c1`, the CC50 in experiment [1] worked out at 3.9 µM; in experiment [2], 4 µM. For the same compound, in experiment [3] (read-out: IC50), the IC50 came to 0.2 µM. For the same compound, the Fold increase in experiment [4] turned out to be 1.1.

`O=C(/C=C/c1ccc(O)c(O)c1)c1ccc(O)cc1`: the values for the CC50 in experiment [1] and in experiment [2] were 5.9 µM and 4.4 µM, respectively. The IC50 in experiment [3] (read-out: IC50) was found to be 1.3 µM. This compound came in with a Fold increase in experiment [4] of 1.6.

Take `CC[C@@]1(O)C(=O)OCc2c1cc1n(c2=O)Cc2cc3ccccc3nc2-1` [CAMPTOTHECIN]: the CC50 in experiment [1] worked out at 0.006 µM; in experiment [2], 0.01 µM. In addition, the IC50 in experiment [3] (read-out: IC50) is greater than 100 µM. For the same compound, the Fold increase in experiment [4] worked out at 3.5.

Turning to `O=C1/C(=C/c2ccc(O)c(O)c2)CCC/C1=C\c1ccc(O)c(O)c1`, the CC50 worked out at 8.9 µM in experiment [1] and 7.4 µM in experiment [2]. In addition, in experiment [3] (read-out: IC50), the IC50 turned out to be 0.9 µM. In experiment [4], this compound showed a Fold increase of 1.4.

As for `O=C(/C=C/c1ccc(O)cc1)/C=C/c1ccc(O)cc1`, the CC50 in experiment [1] is 7.4 µM; in experiment [2], 1.6 µM. For the same compound, the IC50 in experiment [3] (read-out: IC50) is greater than 100 µM. Besides, the Fold increase in experiment [4] was 1.1.

With `O=C1/C(=C/c2ccc(O)c(O)c2)Cc2ccccc21`, the CC50 in experiment [1] came out at 9.2 µM; in experiment [2], 5.5 µM. In experiment [5], this compound returned an IC50 of 86 µM. Further, in experiment [4], the Fold increase amounted to 5.1.

For `O=C(/C=C/c1ccc(O)c(O)c1)c1ccc(O)cc1O` [BUTEIN], the figures for the CC50 in experiment [1] and in experiment [2] were 9.1 µM and 5.3 µM, respectively. In addition, the IC50 in experiment [3] (read-out: IC50) is 20 µM. Further, in experiment [4], the Fold increase was found to be 2.2.

For `O=C(/C=C/c1ccc(O)cc1)CC(=O)/C=C/c1ccc(O)cc1` [BISDEMETHOXYCURCUMIN], the CC50 in experiment [1] stood at 8.5 µM; in experiment [2] it was 13 µM. The IC50 in experiment [3] (read-out: IC50) is greater than 100 µM. This compound also had a Fold increase in experiment [4] of 0.9.

For the compound `O=C(/C=C/c1ccc(O)c(O)c1)CCc1ccccc1`, the CC50 in experiment [1] stood at 30 µM; in experiment [2] it was 15 µM. Besides, the IC50 in experiment [3] (read-out: IC50) is greater than 100 µM. The compound also yielded a Fold increase in experiment [4] of 1.

As to `O=C1/C(=C/c2ccc(O)c(O)c2)COC/C1=C\c1ccc(O)c(O)c1`, the figures for the CC50 in experiment [1] and in experiment [2] were 15 µM and 10 µM, respectively. For the same compound, in experiment [3] (read-out: IC50), the half-maximal inhibitory concentration (IC50) worked out at 0.2 µM. This compound gave a Fold increase in experiment [4] of 0.9.

Regarding `COc1cc(/C=C2\CCC/C(=C\c3ccc(O)c(OC)c3)C2=O)ccc1O` [CYCLOVALONE], the cytotoxic concentration (CC50) came out at 6.7 µM in experiment [1] and 2.4 µM in experiment [2]. In addition, the IC50 in experiment [3] (read-out: IC50) was greater than 100 µM. In experiment [4], this compound gave a Fold increase of 1.8.
